Test results reported in ChEMBL document CHEMBL1140019, “Primary amides as selective inhibitors of cathepsin K” (Bioorg Med Chem Lett, 2007).

How the values were obtained:
Cathepsin K = Cathepsin K (Homo sapiens, UniProt P43235); test: Inhibition of humanized rabbit cathepsin K
How it was run: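 IC50 was measured against the humanized rabbit enzyme and is the mean of at least four independent titrations, reported with SEM.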

Cathepsin S = Cathepsin S (Homo sapiens, UniProt P25774); test: Inhibition of human cathepsin S
Chain of Cathepsin S (P25774 whole entry): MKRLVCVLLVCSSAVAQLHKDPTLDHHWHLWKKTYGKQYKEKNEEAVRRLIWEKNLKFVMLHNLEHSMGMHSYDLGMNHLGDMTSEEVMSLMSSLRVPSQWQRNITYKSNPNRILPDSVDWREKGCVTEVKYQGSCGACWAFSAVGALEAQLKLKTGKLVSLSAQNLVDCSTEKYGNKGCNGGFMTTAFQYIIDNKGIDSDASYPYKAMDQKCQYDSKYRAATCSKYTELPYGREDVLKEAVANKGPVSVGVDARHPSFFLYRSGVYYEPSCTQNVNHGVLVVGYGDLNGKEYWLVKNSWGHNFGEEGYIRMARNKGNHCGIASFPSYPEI

Procathepsin L = Procathepsin L (Homo sapiens, UniProt P07711); test: Inhibition of human cathepsin L
Chain of Procathepsin L (P07711 whole entry): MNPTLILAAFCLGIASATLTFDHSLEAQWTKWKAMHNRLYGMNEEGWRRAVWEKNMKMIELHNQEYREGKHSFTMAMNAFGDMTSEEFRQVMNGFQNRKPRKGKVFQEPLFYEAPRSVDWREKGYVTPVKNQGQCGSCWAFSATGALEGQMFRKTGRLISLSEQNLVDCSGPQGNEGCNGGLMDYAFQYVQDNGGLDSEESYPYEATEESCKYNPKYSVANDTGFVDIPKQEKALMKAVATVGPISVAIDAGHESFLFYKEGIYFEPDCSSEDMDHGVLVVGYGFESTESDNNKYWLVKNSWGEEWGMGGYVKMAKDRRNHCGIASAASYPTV

Cathepsin B = Cathepsin B (Homo sapiens, UniProt P07858); test: Inhibition of human cathepsin B

| Structure (SMILES) | IC50 (Cathepsin K) [µM] | IC50 (Cathepsin S) [µM] | IC50 (Procathepsin L) [µM] | IC50 (Cathepsin B) [µM] |
| --- | --- | --- | --- | --- |
| COC(=O)[C@H](CCSC)NC(=O)[C@H](CC(C)C)N[C@@H](c1ccc(-c2ccc(S(C)(=O)=O)cc2)cc1)C(F)(F)F | 0.027 | – | – | – |
| CSCC[C@@H](C#N)NC(=O)[C@H](CC(C)C)N[C@@H](c1ccc(-c2ccc(S(C)(=O)=O)cc2)cc1)C(F)(F)F | 0.0002 | – | – | – |
| CSCC[C@H](NC(=O)[C@H](CC(C)C)N[C@@H](c1ccc(-c2ccc(S(C)(=O)=O)cc2)cc1)C(F)(F)F)C(N)=O | 0.013 | 76.9 | 55.7 | > 100 |
| CC(C)C[C@H](N[C@@H](c1ccc(-c2ccc(S(C)(=O)=O)cc2)cc1)C(F)(F)F)C(=O)N[C@@H](CCc1ccccc1)C(N)=O | 0.273 | – | – | – |
| CC(C)C[C@H](N[C@@H](c1ccc(-c2ccc(S(C)(=O)=O)cc2)cc1)C(F)(F)F)C(=O)N[C@@H](CCS(C)(=O)=O)C(N)=O | 0.151 | – | – | – |
| CC(C)C[C@H](N[C@@H](c1ccc(-c2ccc(S(C)(=O)=O)cc2)cc1)C(F)(F)F)C(=O)N[C@@H](C)C#N | 0.0009 | – | – | – |
| CC(C)C[C@H](N[C@@H](c1ccc(-c2ccc(S(C)(=O)=O)cc2)cc1)C(F)(F)F)C(=O)N[C@H](C#N)Cc1ccccc1 | 0.0006 | – | – | – |
| CC(C)C[C@H](N[C@@H](c1ccc(-c2ccc(S(C)(=O)=O)cc2)cc1)C(F)(F)F)C(=O)N[C@@H](CS(C)(=O)=O)C(N)=O | 0.109 | – | – | – |
| CC(C)C[C@H](N[C@@H](c1ccc(-c2ccc(S(C)(=O)=O)cc2)cc1)C(F)(F)F)C(=O)NCC(N)=O | 0.238 | 41.1 | 63.1 | > 100 |
| CSCC[C@H](NC(=O)[C@H](CC(C)C)N[C@@H](c1ccc(-c2ccc(S(C)(=O)=O)cc2)cc1)C(F)(F)F)C(=O)O | 0.12 | – | – | – |
| CSCC[C@H](NC(=O)[C@H](CC(C)C)N[C@@H](c1ccc(-c2ccc(S(C)(=O)=O)cc2)cc1)C(F)(F)F)C(=O)NCc1ccccc1 | 0.087 | – | – | – |
| CC(C)C[C@H](N[C@@H](c1ccc(-c2ccc(S(C)(=O)=O)cc2)cc1)C(F)(F)F)C(=O)N[C@H](Cc1ccccc1)C(N)=O | 6.07 | – | – | – |
| CSCC[C@H](NC(=O)[C@H](CC(C)C)N[C@@H](c1ccc(-c2ccc(S(C)(=O)=O)cc2)cc1)C(F)(F)F)C(C)=O | 0.041 | – | – | – |
| CC(C)C[C@H](N[C@@H](c1ccc(-c2ccc(S(C)(=O)=O)cc2)cc1)C(F)(F)F)C(=O)N[C@@H](Cc1ccccc1)C(N)=O | 0.01 | 66.7 | 17 | > 100 |
| CC(C)C[C@H](N[C@@H](c1ccc(-c2ccc(S(C)(=O)=O)cc2)cc1)C(F)(F)F)C(=O)NCC#N | 0.0002 | – | – | – |
| CC(C)C[C@H](N[C@@H](c1ccc(-c2ccc(S(C)(=O)=O)cc2)cc1)C(F)(F)F)C(=O)N[C@@H](C)C(N)=O | 0.174 | – | – | – |
| CNC(=O)[C@H](CCSC)NC(=O)[C@H](CC(C)C)N[C@@H](c1ccc(-c2ccc(S(C)(=O)=O)cc2)cc1)C(F)(F)F | 0.067 | – | – | – |
| CSCC[C@H](NC(=O)[C@H](CC(C)C)N[C@@H](c1ccc(-c2ccc(S(C)(=O)=O)cc2)cc1)C(F)(F)F)C(=O)NS(C)(=O)=O | 0.238 | – | – | – |
| CSC[C@H](NC(=O)[C@H](CC(C)C)N[C@@H](c1ccc(-c2ccc(S(C)(=O)=O)cc2)cc1)C(F)(F)F)C(N)=O | 0.066 | – | – | – |
| CSCC[C@H](NC(=O)[C@H](CC(C)C)N[C@@H](c1ccc(-c2ccc(S(C)(=O)=O)cc2)cc1)C(F)(F)F)C(=O)NCC(F)(F)F | 0.277 | – | – | – |
| CSCC[C@H](NC(=O)[C@H](CC(C)C)N[C@@H](c1ccc(-c2ccc(S(C)(=O)=O)cc2)cc1)C(F)(F)F)C(=O)N(C)C | 1.05 | – | – | – |
